Screening data (PubChem)
In the library only some 1.1% were active in any assay of this set; here they are far more common.
Furin inh = human furin inhibition. purified furin, fluorogenic substrate cleavage. inhibition, % at 20 µM or 30 µM. 0.061% of 220,000 active; in the data active = inhibition above about 25%
FXIIa inh 1536 = blocks human coagulation factor XIIa protease activity. purified FXIIa, Boc-QGR-AMC fluorogenic substrate, 2 h. P00748. inhibition, % at 5 µM. AID 800. 0.3% of 220,000 active; in the data active = inhibition above about 40%;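 note: 0% = enzyme with no compound and 100% = blank without enzyme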
Thrombin inh = blocks human thrombin protease activity; 0.26% of 220,000 active; P00734; alpha-thrombin, Boc-VPR-AMC fluorogenic substrate cleavage; inhibition, % at 5 µM; AID 1046;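 active = inhibition at or above 40%; inactive = inhibition below 40%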;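 note: 0% = enzyme with no compound and 100% = wells without enzyme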
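Material: human alpha-thrombin enzyme / Medium: pH 7.5 Tris (50 mM) with NaCl 150 mM, Tween 20 0.05% / Compound: single-point dosing at 5 µM, 0.2% DMSO / Incubation: enzyme reaction carried out at room temperature / Detection: AMC fluorescence, 355/460 nm / Read-out basis: percent inhibition scaled between no-compound controls and no-enzyme blanks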
FXIa inh = blocks human coagulation factor XIa protease activity; P03951; purified FXIa, Boc-Glu-Ala-Arg-AMC fluorogenic substrate; inhibition, % at 5 µM; 0.14% of 220,000 active;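 active = inhibition of at least 40%; inactive = inhibition below 40%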;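 note: fluorescence of freed AMC excited at 355 nm; 0% = enzyme without compound and 100% = no enzyme blank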
hK5 inh = inhibitors of human kallikrein 5; 0.59% of 210,000 active; inhibition, % at 5 µM; AID 873; recombinant hK5, fluorogenic AMC substrate cleavage;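 active = inhibition of 40% or more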;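 note: 0% = enzyme controls without compound and 100% = no-enzyme blanks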
Numbers without * were called inactive; . = no result shown.

SMILES	Furin inh	FXIIa inh 1536	Thrombin inh	FXIa inh	hK5 inh
Cc1[nH]nc(SCC(=O)NC2CCCCC2)c1[N+](=O)[O-]	-15	0	5	8	-19
CCC(Sc1nc2sc(C(=O)OC)c(C)c2c(=O)n1N)C(=O)NCC1CCCO1 (stereo not given)	-21	29	18	14	43*
COc1ccc(N2CCN(C(=O)C34CCC(C)(C(=O)C3)C4(C)C)CC2)cc1 (stereo not given)	-7	-3	-7	-8	-1
COC(=O)c1cccc(NC(=O)NC(=O)c2ccc(Cl)cc2)c1	-2	24	12	11	70*
Cc1ccc(CSc2ncnc3c2cnn3-c2ccccc2)cc1	-28	2	-5	6	-4
c1ccc(CSc2ncnc3sccc23)cc1	-12	37	37	25	42*
Cc1cc(C)c2c(N)c(C(=O)N/N=C/c3cccs3)sc2n1	-18	-2	-4	-2	0
COc1ccc(C(=O)COC(=O)C2CCC(=O)N2)cc1 (stereo not given)	-14	3	-10	2	2
O=C(Nc1sc2c(c1C(=O)O)CCCC2)c1cccs1	-26	10	9	13	2
Cc1[nH]c2ccccc2c1C(=O)COC(=O)Cn1cnc2ccccc21	-24	4	-14	-5	-11
CCN(CC)C(=O)CSc1ccccc1N	0	2	12	3	47*
COC(=O)Cc1ccc(NC(=S)N2CCN(c3ccc(F)cc3)CC2)cc1	-12	33	53*	-4	72*
COc1ccc(NC(=O)C2CCCN(S(=O)(=O)c3cccc4cccnc34)C2)c(OC)c1 (stereo not given)	-14	33	21	13	113*
C=CCn1c(SCC(=O)NCC2CCCO2)nnc1-c1ccccc1 (stereo not given)	-15	3	-2	0	-2
Cc1ccc(NC(=O)N(CCC#N)Cc2ccccc2)cc1	-4	3	-2	-4	-7
O=c1[nH]c(=O)n(Cc2ccccc2)c2c1C(C(F)(F)F)(C(F)(F)F)N=C(c1ccco1)N2	-11	22	40*	15	147*
FC(F)C(F)(F)C(F)(F)C(F)(F)c1cc(-c2ccccc2)n[nH]1	-6	50*	1	50*	-11
COc1ccc(NCC(=O)Nc2cc(S(=O)(=O)N3CCOCC3)ccc2N2CCOCC2)c(OC)c1	-9	35	17	42*	24
Cc1ccc(C(=O)Nc2ccc(Cl)cn2)cc1S(=O)(=O)N1CCOCC1	-26	23	19	2	41*
CC12CCC(C(=O)N3CCN(c4ccccc4)CC3)(CC1=O)C2(C)C (stereo not given)	-15	2	8	5	54*
O=C1CN(C(=O)CNCc2ccccc2)c2ccccc2N1	-19	8	-5	2	1
CCN(CC)c1ccc(/C=N/NS(=O)(=O)c2cccc([N+](=O)[O-])c2)cc1	-1	52*	-14	28	-10
COc1cccc(/C=N/NC(=O)CCn2cnc3ccccc32)c1	-9	-3	-7	-5	-5
O=C(c1ccccc1)n1nc(-c2ccccc2)nc1NCc1ccco1	-5	10	73*	-1	15
COc1ccc(CNC(=S)NC(C)CCc2ccccc2)cc1 (stereo not given)	-15	9	1	3	9
COc1ccc(N2CCN(S(=O)(=O)c3ccc(C(=O)NC4CCCC4)cc3)CC2)cc1	-9	47*	-4	8	6
Nc1cccc2c1C(=O)N(C(=O)c1ccco1)C2=O	-13	15	47*	11	9
COc1cccc(-n2nnc3c(=O)n(Cc4ccccc4Cl)cnc32)c1	28*	4	0	-4	0
COc1cccc(OC)c1-c1nn2c(-c3ccco3)nnc2s1	-15	45*	38	8	45*
CC(=O)n1nc(-c2ccccc2)nc1NCc1cccs1	-16	3	97*	-5	-3
